We go through 5 compounds from ChEMBL document CHEMBL1148127, “Antimicrobial activities of a new schizozygane indoline alkaloid from Schizozygia coffaeoides and the revised structure of isoschizogaline” (2002).

In brackets after ≈: the same amount, converted by molar mass. Where only a bound is given, the exact number is not on record here.

What all share (format): functional
The test system of assay [1] is Trichophyton mentagrophytes. Description: Antimicrobial activity against Trichophyton mentagrophytes NCPF 224 after 10 days by microdilution technique. The conditions noted are these: 240 h. The procedure, abridged: (§1)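 Dermatophytes were grown on Sabouraud's dextrose agar at 26 °C for 10 days. Fresh inocula were standardized to 10^4 CFU per 100 µL for broth microdilution against compound in DMSO (initial 500 µg/mL). Plates were kept at 26 °C for 10 days and inspected visually every day, and the MIC was recorded. Controls were ketoconazole and DMSO alone.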
A general note: In broth dilution the organism is exposed to a series of concentrations in liquid medium.

A further assay has as its system Nannizzia gypsea. Description: Antimicrobial activity against Microsporum gypseum NCPF 40 after 10 days by microdilution technique. The note with it: 240 h. The procedure, abridged: as §1
For the next assay, the system named is Epidermophyton floccosum. Description: Antimicrobial activity against Epidermophyton floccosum after 10 days by microdilution technique. The conditions noted are these: 240 h. The procedure, abridged:
as §1

In another assay the test system is Trichophyton tonsurans. The assay is described as follows: Antimicrobial activity against Trichophyton tonsurans EQ 4329 after 10 days by microdilution technique. The note with it: 240 h. The procedure, abridged:
as §1

In assay [2] the test system is Trichophyton interdigitale. The assay is described as follows: Antimicrobial activity against Trichophyton interdigitale EQ 4115 after 10 days by microdilution technique. The note with it: 240 h. The procedure, abridged:
as §1

The test system of assay [3] is Cladosporium cladosporioides. Description: Antimicrobial activity against Cladosporium cladosporioides IMI 299104 after 10 days by microdilution technique. The conditions noted are these: 240 h. In a few lines: (§2)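 These plant-pathogenic Cladosporium strains were cultured on potato dextrose agar at 26 °C for 10 days. Suspensions were standardized to 10^4 CFU per 100 µL and tested by microdilution against compound dissolved in DMSO (initial 500 µg/mL). Plates were held at 26 °C for 10 days with daily visual growth checks, and the MIC was recorded. Controls were ketoconazole and DMSO alone.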

The next assay deals with Cladosporium herbarum. Description: Antimicrobial activity against Cladosporium herbarum after 10 days by microdilution technique. The conditions noted are these: 240 h. The procedure, abridged:
as §2

Another assay relates to Candida albicans. Description: Antimicrobial activity against Candida albicans after 24 hrs by microdilution technique. The procedure, abridged:
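Yeast was cultured on Sabouraud's dextrose agar at 30 °C for 24 h. A fresh suspension was standardized to 10^4 CFU per 100 µL and added to microdilution wells holding compound in DMSO (initial 500 µg/mL). Plates were incubated at 30 °C for 24 h and checked visually for growth to give the MIC. Controls were ketoconazole and DMSO alone.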

In the next assay the test system is Escherichia coli. The assay is described as follows: Antimicrobial activity against Escherichia coli NCTC 9002 after 24 hrs by microdilution technique. The note with it: NCTC 9002, 24 h. The procedure, abridged: (§3)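 Bacteria were grown on nutrient agar at 37 °C for 24 h. Fresh suspensions were standardized to 10^5 CFU per 100 µL and added to microdilution wells. Compounds were dissolved in DMSO with an initial concentration of 500 µg/mL. Ampicillin served as the positive control, with a DMSO-alone check. Growth was read visually and the MIC recorded.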

The test system of another assay is Staphylococcus aureus. Description: Antimicrobial activity against Staphylococcus aureus NCIMB 9515 after 24 hrs by microdilution technique. The procedure, abridged:
as §3

For the next assay, the system named is Bacillus subtilis. The assay is described as follows: Antimicrobial activity against Bacillus subtilis NCTC 10073 after 24 hrs by microdilution technique. The note with it: NCTC 10073, 24 h. In a few lines:
as §3

The next assay concerns Pseudomonas aeruginosa. Description: Antimicrobial activity against Pseudomonas aeruginosa NCIMB 10421 after 24 hrs by microdilution technique. In a few lines: as §3

Regarding `O=C1[C@H](O)[C@]23C=CCN4CC=C5c6cc7c(cc6N1[C@@]5(CC2)[C@@H]43)OCO7`, the MIC (in general, the lowest concentration that inhibits growth of the organism) in assay [1] was below 1.95 mg/L; against Nannizzia gypsea it was 1.95 mg/L (≈ 5.57 µM); with Epidermophyton floccosum, above 1.95 mg/L; against Trichophyton tonsurans, 3.9 mg/L (≈ 11.1 µM); in assay [2], below 3.9 mg/L; in assay [3] it was 7.8 mg/L (≈ 22.3 µM). Moreover, the MIC in the assay with Cladosporium herbarum is 15.6 mg/L (≈ 44.5 µM); in the assay on Candida albicans, 7.8 mg/L (≈ 22.3 µM); against Escherichia coli, 250 mg/L (≈ 714 µM); against Staphylococcus aureus, above 500 mg/L; with Bacillus subtilis it was above 500 mg/L; with Pseudomonas aeruginosa, above 500 mg/L.
Regarding `CC1(C)S[C@@H]2[C@H](NC(=O)[C@H](N)c3ccccc3)C(=O)N2[C@H]1C(=O)O` [AMPICILLIN], the MIC in the assay on Escherichia coli worked out at 20 mg/L (≈ 57.2 µM); in the assay on Staphylococcus aureus it was 12.5 mg/L (≈ 35.8 µM); against Bacillus subtilis it was 12.5 mg/L (≈ 35.8 µM); in the assay on Pseudomonas aeruginosa it was 25 mg/L (≈ 71.5 µM).
In the case of `COc1ccc2c(c1)N1C(=O)C[C@]34C=CCN5CC[C@@H]2[C@@H](CC3)[C@]514` [ISOSCHIZOGALINE], the MIC (in [1]; in the assay on Nannizzia gypsea; in the assay with Epidermophyton floccosum; against Trichophyton tonsurans; in assay [2]; in assay [3]) was above 500 mg/L in each case. For the same compound, the MIC was above 500 mg/L in the assay with Cladosporium herbarum; above 500 mg/L in the assay on Candida albicans; above 500 mg/L in the assay on Escherichia coli; 125 mg/L (≈ 388 µM) with Staphylococcus aureus; 62.5 mg/L (≈ 194 µM) against Bacillus subtilis; above 500 mg/L in the assay on Pseudomonas aeruginosa.
Turning to `CC(=O)N1CCN(c2ccc(OCC3COC(Cn4ccnc4)(c4ccc(Cl)cc4Cl)O3)cc2)CC1` (stereo not drawn) [KETOCONAZOLE], the MIC in assay [1] stood at 6.25 mg/L (≈ 11.8 µM); against Nannizzia gypsea, 6.25 mg/L (≈ 11.8 µM); in the assay on Epidermophyton floccosum, 25 mg/L (≈ 47 µM); with Trichophyton tonsurans, 50 mg/L (≈ 94.1 µM); in [2] it was 25 mg/L (≈ 47 µM); in assay [3] it was 25 mg/L (≈ 47 µM). Moreover, the results for the MIC in the assay with Cladosporium herbarum and against Candida albicans were 50 mg/L (≈ 94.1 µM) and 25 mg/L (≈ 47 µM), respectively.
With `O=C1C[C@]23C=CCN4CC[C@H]5c6cc7c(cc6N1[C@@]5(CC2)[C@@H]43)OCO7` [SCHIZOZYGINE], the MIC (in [1]; in the assay with Nannizzia gypsea; in the assay on Epidermophyton floccosum; in the assay with Trichophyton tonsurans; in assay [2]; in assay [3]) was above 500 mg/L throughout. For the same compound, the MIC against Cladosporium herbarum, with Candida albicans, with Escherichia coli, against Staphylococcus aureus, in the assay on Bacillus subtilis and in the assay on Pseudomonas aeruginosa was above 500 mg/L each time.
